Laboratory results taken from ChEMBL document CHEMBL4732095, “Novel naphthylamide derivatives as dual-target antifungal inhibitors: Design, synthesis and biological evaluation” (Eur J Med Chem, 2021).
The source made the active and inactive calls. The rule behind the calls is not given here.

What was measured:
[1] = system: Aspergillus fumigatus; experiment: Antifungal activity against Aspergillus fumigatus KM8001 assessed as inhibition of microbial growth by NCCLS protocol based method; type: functional
How it was run: (§1)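 Broth MIC50 determined following NCCLS guidelines in Sabouraud medium, with fungal suspension in 24-well format. Compound tested at 0.0625, 0.125, 0.5, 1, 2, 4, 8 and 16 μg/mL. Plates cultured statically at 35 °C. MIC50 is the lowest concentration giving 50% growth inhibition. Naftifine and fluconazole served as positive controls.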

[2] = system: Candida tropicalis; experiment: Antifungal activity against Candida tropicalis ATCC 1369 assessed as inhibition of microbial growth by NCCLS protocol based method; type: functional; how it was run: as §1
[3] = system: Candida albicans; experiment: Antifungal activity against Candida albicans ATCC 10231 assessed as inhibition of microbial growth by NCCLS protocol based method; type: functional; how it was run: as §1
[4] = system: Pichia kudriavzevii; experiment: Antifungal activity against Candida krusei ATCC 6258 assessed as inhibition of microbial growth by NCCLS protocol based method; type: functional; how it was run: as §1
[5] = system: Nakaseomyces glabratus; experiment: Antifungal activity against Candida glabrata ATCC 0001 assessed as inhibition of microbial growth by NCCLS protocol based method; type: functional; how it was run: as §1
[6] = system: Candida albicans; experiment: Antifungal activity against fluconazole-resistant Candida albicans CaR assessed as inhibition of microbial growth by NCCLS protocol based method; type: functional
[7] = system: Candida albicans; experiment: Antifungal activity against fluconazole-resistant Candida albicans 632 assessed as inhibition of microbial growth by NCCLS protocol based method; type: functional
[8] = system: Candida albicans; experiment: Antifungal activity against fluconazole-resistant Candida albicans 901 assessed as inhibition of microbial growth by NCCLS protocol based method; type: functional
[9] = system: Candida albicans; experiment: Antifungal activity against fluconazole-resistant Candida albicans 17# assessed as inhibition of microbial growth by NCCLS protocol based method; type: functional
[10] = system: Candida albicans; experiment: Antifungal activity against fluconazole-resistant Candida albicans 904 assessed as inhibition of microbial growth by NCCLS protocol based method; type: functional
[11] = system: Candida albicans; experiment: Antifungal activity against Candida albicans ATCC SC5314 assessed as induction of cell fracture at 10 nM/mL by polarizing microscopy; type: functional, organism-based; settings: dose 10.0 nmol/ml
How it was run: (§2)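 C. albicans ATCC SC5314 observed by polarizing microscopy over treatment time. Untreated, fluconazole- and naftifine-treated control groups were included. Cell density, dividing cells and cell fracture were assessed, with cell counts taken per field.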

[12] = system: Candida albicans; experiment: Antifungal activity against Candida albicans ATCC SC5314 assessed as reduction in cell division at 10 nM/mL by polarizing microscopy; type: functional, organism-based; settings: dose 10.0 nmol/ml; how it was run: as §2
[13] = Inhibition of Candida albicans ATCC SC5314 SE incubated for 30 mins by spectrophotometric method
How it was run: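 Enzymes (SE, CYP51) extracted from C. albicans SC5314 using kits. 50 µg enzyme incubated with varying compound concentrations for 30 min at 37 °C in Tris pH 7.4, KCl, MgCl2, 2 mM NADPH, with squalene or eburicol as substrate. Reaction stopped with acetonitrile and centrifuged. Eburicol consumption (CYP51) read by HPLC. Squalene, after sulfuric acid/formaldehyde derivatization, read at 400 nm (SE). IC50 reported.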

[14] = system: Candida albicans; experiment: Antifungal activity against Candida albicans ATCC SC5314 assessed as decrease in fungal cell density at 10 nM/mL by polarizing microscopy; type: functional, organism-based; settings: dose 10.0 nmol/ml; how it was run: as §2

| Structure (SMILES) | MIC50 [1] [µg/mL] | MIC50 [2] [µg/mL] | MIC50 [3] [µg/mL] | MIC50 [4] [µg/mL] | MIC50 [5] [µg/mL] | MIC50 [6] [µg/mL] | MIC50 [7] [µg/mL] | MIC50 [8] [µg/mL] | MIC50 [9] [µg/mL] | MIC50 [10] [µg/mL] | Activity [11] | Activity [12] | IC50 [13] [nM] | Activity [14] |
| --- | --- | --- | --- | --- | --- | --- | --- | --- | --- | --- | --- | --- | --- | --- |
| CC(NC(=O)c1ccc2ccccc2c1)C(=O)NC(Cn1ccnc1)C(=O)c1ccccc1 (centres undefined) | 8 | 0.125 | 0.25 | 0.25 | 0.5 |  |  |  |  |  |  |  |  |  |
| CN(CC(=O)Nc1cccnc1)C(=O)c1ccc2ccccc2c1 | 4 | 0.125 | 0.125 | 0.25 | 0.25 | 4 | > 16 | > 16 | 8 | > 16 |  |  |  |  |
| CN(C/C=C/c1ccccc1)Cc1cccc2ccccc12 [NAFTIFINE] | 8 | 0.5 | 0.5 | 2 | 0.25 | > 16 | > 16 | > 16 | > 16 | > 16 | Active | Active | 284 | Active |
| O=C(NC(Cn1ccnc1)C(=O)NCc1ccccc1)c1ccc2ccccc2c1 (centres undefined) | > 16 | 0.5 | 0.5 | 1 | 1 |  |  |  |  |  |  |  |  |  |
| Cc1ccc(NC(=O)C(Cn2ccnc2)NC(=O)c2ccc3ccccc3c2)cc1 (centres undefined) | 8 | 0.25 | 0.125 | 0.25 | 0.25 |  |  |  |  |  |  |  |  |  |
| CN(CC(=O)Nc1cccnc1)C(=O)c1cccc2ccccc12 | > 16 | 0.25 | 0.25 | 0.5 | 0.25 |  |  |  |  |  |  |  |  |  |
